For data set [1], the species on record is Rattus norvegicus. Briefly: Displacement of [3H]flunitrazepam from GABAA in rat cerebral cortical 10 uM. Put shortly:
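Rat cortical membrane homogenate in 50 mM sodium phosphate/200 mM NaCl pH 7.4. Duplicates, 500 μL final volume: 50 μg protein, test compound 10 μM, 1.0 μM GABA, 1.0 nM [3H]flunitrazepam. Nonspecific binding defined with 10 μM clonazepam. After 1 h at rt, filtered over PEI-soaked GF/B and counted. Net binding change versus basal is given as % of the 10 μM allopregnanolone response.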
Background: Loss of bound radioactivity is the signal in a displacement assay; it reports binding, not function.

Data set [2] is filed under the species Rattus norvegicus. Kind of data set: Displacement of […] from GABAA in rat cerebral cortical at 10 uM. Put shortly: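 Rat cerebral cortex membranes (sucrose homogenate, differential centrifugation, washed in 50 mM sodium phosphate/200 mM NaCl pH 7.4). Duplicate wells, 500 μL final volume: 50 μg protein, test compound 10 μM, 5.0 μM GABA, 2.0 nM [35S]TBPS. Nonspecific binding defined with 200 μM picrotoxin. Incubation 1 h at rt, then GF/B vacuum filtration and scintillation counting. Net change versus basal is reported as % of 10 μM allopregnanolone.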

The test system of data set [3] is Saccharomyces cerevisiae. Kind of data set: Antimicrobial activity against Saccharomyces cerevisiae after 3 days. The format is functional. Particulars: 72 h.
Data set [4] deals with MCF7. Briefly: Cytotoxicity against human MCF7 after 3 days by SRB assay. The format is functional, cell-based. Particulars: MCF7, 72 h. (In general: Sulforhodamine B stains cellular protein and so reports cell mass.)
Data set [5] in a line: (§1) Toxicity in brine shrimp. The format is organism-based. Particulars: artemia, in vivo. Put shortly: (§2)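 Brine shrimp lethality. LC50 in μg/mL, taken from single experiments with four concentrations, each run in triplicate.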
In data set [6] the test system is Micrococcus luteus. Briefly: Antimicrobial activity against Micrococcus luteus after 3 days. The class given is functional. Particulars: 72 h.
Data set [7] relates to Mycolicibacterium smegmatis. Kind of data set: Antimicrobial activity against Mycobacterium smegmatis after 3 days. The format is functional. Particulars: 72 h.
The subject of data set [8] is Aspergillus niger. Briefly: Antimicrobial activity against Aspergillus niger after 3 days. The format is functional. The following applies: 72 h.
The subject of data set [9] is NCI-H460. Briefly: Cytotoxicity against human H460 after 3 days by SRB assay. The format is functional, cell-based. Particulars: NCI-H460, 72 h.
Data set [10] deals with SF-268. Briefly: cells. The format is functional, cell-based. Particulars: Homo sapiens, SF-268, 72 h.
Data set [11] deals with Artemia. The description is as §1. The format is organism-based. Particulars: in vivo. In short, it runs like this:
as §2

Molecules are shown by their SMILES. ≈ marks a conversion by molar mass, not a printed value. Calls of active or inactive are those of the source. The calls are words filed in the database; no cut-off is given here.

On to `CC(=O)[C@H]1CC[C@H]2[C@@H]3CC[C@H]4C[C@H](O)CC[C@]4(C)[C@H]3CC[C@]12C`, for which the outcome in data set [1] and in [2] was Active.
The MIC is the least concentration at which growth counts as inhibited. Usually EC50 stands for the concentration giving half of the maximal effect. Read a low EC50 as greater potency. As a reminder, the LC50 is the concentration lethal to half of the exposed cells or organisms. A higher LC50 goes with lower toxicity. `CN[C@H]1CCc2cc(O)c(O)c(OC)c2-c2ccc(OC)c(=O)cc21`: the MIC in data set [3], in data set [6], in data set [7] and in data set [8] was greater than 500 µg/mL throughout. For the same compound, the EC50 in [4] stood at 130000 nM; in data set [9], 216000 nM; in data set [10], 80200 nM. The same compound displayed an LC50 in [5] of 88.2 µg/mL (≈ 257 µM).
As for `COc1c2c(cc3c1-c1ccc(OC)c(=O)cc1[C@@H](NC(C)=O)CC3)OCO2`, the MIC in [3], in data set [6], in [7] and in data set [8] was greater than 500 µg/mL throughout. In addition, the values for the concentration giving a half-maximal response (EC50) in [4], in data set [9] and in [10] were 61 nM, 59 nM and 97 nM, respectively. Further, in data set [5], the LC50 was 7.7 µg/mL (≈ 20.1 µM). Besides, the Activity in data set [1] and in data set [2] was 50% in each case.
Take `CN[C@H]1CCc2cc(O)c(OC)c(OC)c2-c2ccc(OC)c(=O)cc21`: the MIC in [3], in data set [6], in data set [7] and in data set [8] was greater than 500 µg/mL in each case. The EC50 in data set [4] came out at 790 nM; in [9], 1100 nM; in data set [10], 3200 nM. The compound further had an LC50 in [5] of 71.5 µg/mL (≈ 200 µM).
In the case of `COc1cc2c(c(OC)c1OC)-c1ccc(OC)c(=O)cc1[C@@H](NC(C)=O)CC2` (stereo in doubt; 1) [COLCHICINE], the minimal inhibitory concentration (MIC) in [3], in [6], in data set [7] and in data set [8] was greater than 500 µg/mL each time. The EC50 in data set [4] was determined as 16 nM; in data set [9], 30 nM; in data set [10], 25 nM. Besides, the LC50 in data set [5] was 3.7 µg/mL (≈ 9.26 µM).
The compound `COc1c(O)cc2c(c1OC)-c1ccc(OC)c(=O)cc1[C@@H](NC(C)=O)CC2` [3-DESMETHYLCOLCHICIN] had an LC50 in data set [5] of 74.6 µg/mL (≈ 194 µM).
`COc1cc2c(c(OC)c1OC)-c1ccc(OC)c(=O)cc1[C@@H](NC(C)=O)CC2` (stereo in doubt) [COLCHICINE] displayed an LC50 in data set [11] of 2.8 µg/mL (≈ 7.01 µM).
On to `COC1=C2c3ccc(OC)c(=O)cc3[C@H]3CC4(C)N3C24C=C(O)C1=O` (stereo not given in full) [DEMECOLCINONE], for which the MIC in data set [3], in data set [6], in data set [7] and in data set [8] was greater than 500 µg/mL each time. For the same compound, the results for the EC50 in data set [4], in [9] and in [10] were 28700 nM, 31300 nM and 28400 nM, respectively. In addition, in data set [5], the LC50 was found to be 79.3 µg/mL (≈ 234 µM).
In the case of `CC[C@@]1(O)C(=O)OCc2c1cc1n(c2=O)Cc2cc3ccccc3nc2-1` [CAMPTOTHECIN], the EC50 in [4] is 72 nM; in [9], 6.9 nM; in [10] it was 59 nM.
Turning to `CN[C@H]1CCc2cc(OC)c(OC)c(OC)c2-c2ccc(OC)c(=O)cc21` [DEMECOLCINE], the MIC in [3], in [6], in data set [7] and in data set [8] was greater than 500 µg/mL in each case. For the same compound, the EC50 in [4] was 600 nM; in data set [9], 690 nM; in [10], 6200 nM. In data set [5], this compound showed an LC50 of 61 µg/mL (≈ 164 µM).
On to `COC1=C[C@@H]2C3=C([C@@H]2C1=O)[C@@H](NC(C)=O)CCc1cc(OC)c(OC)c(OC)c13`, for which the MIC in [3], in [6], in data set [7] and in data set [8] was greater than 500 µg/mL each time. Moreover, the EC50 in data set [4] worked out at 1500 nM; in [9], 2100 nM; in data set [10] it was 3200 nM. Further, in [5], the 50% lethal concentration (LC50) came out at 74.6 µg/mL (≈ 187 µM).
Turning to `COc1ccc2c(c1O)[C@@H](NC(C)=O)CCc1cc(OC)c(OC)c(OC)c1-2`, the MIC in data set [3], in data set [6], in data set [7] and in data set [8] was greater than 500 µg/mL in each case. The EC50 in data set [4] amounted to 200 nM; in data set [9], 260 nM; in [10], 370 nM. The compound also returned an LC50 in data set [5] of 48.8 µg/mL (≈ 126 µM). The Activity in [1] and in data set [2] was 50% in each case.

(Values after ChEMBL document CHEMBL1142575, “New colchicinoids from a native Jordanian meadow saffron, colchicum brachyphyllum: isolation of the first naturally occurring dextrorotatory colchicinoid” (J Nat Prod, 2005).)
